We go through 1 compound from ChEMBL document CHEMBL4373712, “Bioactivatable Pseudotripeptidization of Cyclic Dipeptides To Increase the Affinity toward Oligopeptide Transporter 1 for Enhanced Oral Absorption: An Application to Cyclo(l-Hyp-l-Ser) (JBP485)” (J Med Chem, 2019).

Usually Ki stands for the dissociation constant of the complex between target and ligand, obtained from inhibition or displacement. In general, bioavailability refers to dose-corrected exposure relative to a reference, in per cent. A high value points to good availability. The IC50 is the concentration needed to halve the response being measured.

Data set [1] deals with T1, Solute carrier family 15 member 1 (Homo sapiens, UniProt P46059).
T1 sequence (P46059 whole entry): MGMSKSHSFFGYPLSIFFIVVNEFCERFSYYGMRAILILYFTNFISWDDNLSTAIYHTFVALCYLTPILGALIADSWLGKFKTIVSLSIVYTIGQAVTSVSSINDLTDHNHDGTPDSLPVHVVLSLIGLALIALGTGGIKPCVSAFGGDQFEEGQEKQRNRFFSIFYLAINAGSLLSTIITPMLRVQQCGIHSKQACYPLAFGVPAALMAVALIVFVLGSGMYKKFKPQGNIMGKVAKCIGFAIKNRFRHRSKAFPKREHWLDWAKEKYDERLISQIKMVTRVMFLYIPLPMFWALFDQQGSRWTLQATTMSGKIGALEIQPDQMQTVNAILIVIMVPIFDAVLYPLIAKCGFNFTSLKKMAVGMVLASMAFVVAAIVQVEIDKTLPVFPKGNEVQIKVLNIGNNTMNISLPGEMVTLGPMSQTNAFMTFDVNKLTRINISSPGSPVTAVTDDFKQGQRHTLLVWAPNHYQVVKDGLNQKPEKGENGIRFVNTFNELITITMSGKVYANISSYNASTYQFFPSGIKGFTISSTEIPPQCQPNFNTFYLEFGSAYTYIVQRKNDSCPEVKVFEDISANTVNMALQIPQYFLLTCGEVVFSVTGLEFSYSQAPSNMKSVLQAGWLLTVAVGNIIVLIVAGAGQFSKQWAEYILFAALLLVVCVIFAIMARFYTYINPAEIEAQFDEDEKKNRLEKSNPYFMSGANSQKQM
Briefly: Substrate activity at PEPT1 in human Caco2 cells assessed as inhibition of Gly-Sar uptake by LC-MS/MS analysis. The data set is classed as cell-based. The essentials:
(§1)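 Caco-2 cells with 0.5 mM Gly-Sar probe substrate and competitor at 0.5–50 mM. IC50 by nonlinear fitting; n=3.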

The target in data set [2] is T1, Solute carrier family 15 member 1. Kind of data set: Substrate activity at PEPT1 in human Caco2 cells assessed as protein-mediated drug uptake at 0.5 mM measured after 10 mins in pH 6 HBSS buffer by UPLC-MS/MS analysis. Format: ADME, cell-based. Conditions: caco-2, pH 6, 10 min, 500 µM; call rule not given here. The essentials:
(§2)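 Caco-2 cells incubated 10 min with 0.5 mM compound in HBSS at pH 6.0 or pH 7.4, washed three times in ice-cold PBS pH 7.4, homogenised. Protein by DC assay; drug by UPLC-MS/MS; n=3.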

In data set [3] the target is T2, Solute carrier family 15 member 1 (Rattus norvegicus, UniProt P51574).
T2 sequence (P51574 whole entry): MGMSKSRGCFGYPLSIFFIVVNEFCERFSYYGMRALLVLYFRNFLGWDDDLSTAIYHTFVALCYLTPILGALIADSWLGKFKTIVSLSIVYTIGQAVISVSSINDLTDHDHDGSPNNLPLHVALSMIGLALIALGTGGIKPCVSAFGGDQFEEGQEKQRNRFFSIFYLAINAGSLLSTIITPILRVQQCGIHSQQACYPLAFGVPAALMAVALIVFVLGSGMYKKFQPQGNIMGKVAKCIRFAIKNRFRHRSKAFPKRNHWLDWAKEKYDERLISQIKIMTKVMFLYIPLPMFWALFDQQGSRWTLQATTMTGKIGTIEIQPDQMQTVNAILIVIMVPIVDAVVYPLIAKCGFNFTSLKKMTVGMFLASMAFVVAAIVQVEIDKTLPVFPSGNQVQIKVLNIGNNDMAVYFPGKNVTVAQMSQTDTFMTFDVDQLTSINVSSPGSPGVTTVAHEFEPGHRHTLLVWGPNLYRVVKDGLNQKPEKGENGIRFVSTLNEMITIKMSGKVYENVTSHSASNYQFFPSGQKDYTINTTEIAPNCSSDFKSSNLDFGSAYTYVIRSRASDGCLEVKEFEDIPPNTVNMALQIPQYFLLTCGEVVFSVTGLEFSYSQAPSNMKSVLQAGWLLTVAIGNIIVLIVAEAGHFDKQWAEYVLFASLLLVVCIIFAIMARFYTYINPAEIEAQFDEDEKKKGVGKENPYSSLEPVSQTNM
Briefly: Substrate activity at PEPT1 in Sprague-Dawley rat jejunum assessed as effective permeability at 5 mM measured after 15 to 120 mins by HPLC analysis. The data set is classed as ADME, tissue-based. Conditions: 5000 µM. The essentials:
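In situ single-pass jejunal perfusion in fasted (12 h) male SD rats anaesthetised with urethane 1.5 g/kg i.p. About 10 cm of jejunum was perfused at 0.2 mL/min with pH 6.0 HEPES buffer containing 5 mM compound. Outflow was collected 15–120 min after steady state and assayed by HPLC. Peff was calculated from outlet/inlet concentration and volume ratios and segment radius and length.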

Data set [4] can be described thus: Oral bioavailability in rat. The data set is classed as ADME, organism-based. Conditions: in vivo.
The target of data set [5] is T1, Solute carrier family 15 member 1. Briefly: Substrate activity at PEPT1 in human Caco2 cells assessed as protein-mediated drug uptake at 0.5 mM measured after 10 mins in pH 7.4 HBSS buffer by UPLC-MS/MS analysis. The data set is classed as ADME, cell-based. Conditions: caco-2, pH 7.4, 10 min, 500 µM. The gist of the method:
as §2

Data set [6] concerns the target T2, Solute carrier family 15 member 1. Briefly: Ratio of compound effect for substrate activity at PEPT1 in Sprague-Dawley rat jejunum assessed as effective permeability in absence of non-metabolized PEPT1 substrate Gly-Sar to compound effect for substrate activity at PEPT1 in Sprague-Dawley rat jejunum assessed as effective permeability in presence of non-metabolized PEPT1 substrate Gly-Sar. Format: ADME.

Data set [7] addresses T1, Solute carrier family 15 member 1. Kind of data set: Substrate activity at PEPT1 in human Caco2 cells assessed as inhibition of Gly-Sar uptake measured after 10 mins by UPLC-MS/MS analysis. Format: cell-based. The essentials:
as §1

Where a SMILES comes first, the peptide text is derived from it. [ ]: non-standard residue; d: D form. Hyp = O=C(O)[C@@H]1C[C@@H](O)CN1 Bounds are passed on as bounds.

Regarding `O=C(O)[C@H](CO)NC(=O)[C@@H]1C[C@@H](O)CN1` (H-[Hyp]-Ser-OH), the Ki in data set [1] worked out at 2500 µM. In addition, the Drug uptake entry in data set [2] is recorded as “Active”; in data set [5], “Not Active”. Also, the Peff entry in data set [3] was “Permeable”. For the same compound, the bioavailability in data set [4] was at most 100%. The Ratio in data set [6] is 7.3. The IC50 in data set [7] stood at 1760 µM.
